Screening results: PubChem BioAssay, several laboratories
NR2E3 ag-1: human photoreceptor-specific nuclear receptor agonism | Q9Y5X4 | CHO-S Gal4-NCOR/VP16-NR2E3 two-hybrid, luciferase | inhibition of corepressor binding, % at 3.98 µM | hit rate 0.35% among 360,000 | AID 602229;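 active means inhibition above the mean of all tested compounds plus 3 SD, cut at about 70% in these data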;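 further: 0% = DMSO with NR2E3 transfected cells and 100% = cells lacking NR2E3 construct; higher means lower luciferase signal from less NR2E3 corepressor binding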
EP2 mod: EP2 receptor (human) modulation; EP2-expressing cells, cAMP HTRF FRET, PGE2 co-stimulation; induction, % at 25 µM; hit rate 0.83% among 260,000; AID 940;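 active means compounds whose cAMP rise, as percent of the full-agonist control response, exceeds 60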;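 further: rat C6 glioma line stably carrying human EP2 under a CMV promoter; the protocol text gives 20 µM as final concentration; 100% = response of wells given 1 µM PGE2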
Target sequence (P43116 whole entry, looked up): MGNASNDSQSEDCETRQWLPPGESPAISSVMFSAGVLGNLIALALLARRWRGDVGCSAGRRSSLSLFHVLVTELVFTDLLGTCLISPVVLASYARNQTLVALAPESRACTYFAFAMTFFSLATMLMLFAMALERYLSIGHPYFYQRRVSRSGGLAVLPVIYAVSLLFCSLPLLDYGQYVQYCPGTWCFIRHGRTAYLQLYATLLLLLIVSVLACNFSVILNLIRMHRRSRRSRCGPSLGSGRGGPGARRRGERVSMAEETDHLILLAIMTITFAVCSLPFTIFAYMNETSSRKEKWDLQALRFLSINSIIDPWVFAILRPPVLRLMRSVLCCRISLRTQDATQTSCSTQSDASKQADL
PGE2 EP2 inh: blocks the human prostaglandin E2 receptor EP2 | C6 glioma cells expressing human EP2, cAMP TR-FRET; cells stimulated with saturating PGE2 | inhibition, % at 25 µM | hit rate 0.52% among 260,000 | AID 1422;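 active means percent inhibition above 40 after rounding to a whole number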;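 further: rat C6 glioma host cells with rolipram phosphodiesterase inhibitor present; the protocol text gives 20 µM as final concentration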
Furin inhibitor: inhibitors of human furin; hit rate 0.061% among 220,000; purified furin, fluorogenic substrate cleavage; AID 463115; inhibition, % at 20 µM or 30 µM; P09958; in the data active means inhibition above about 25%
NR2E3 ag-2: NR2E3 (human) agonism. inhibition of corepressor binding, % at 4.78 µM. GST-NR2E3/biotin-RetCOR TR-FRET, 1536-well. Q9Y5X4. AID 2300. hit rate 0.12% among 320,000;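 active means percent inhibition above the cutoff of mean plus 3 SD of all tested compounds, set per screening campaign, cut at about 20% in these data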;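 further: 0% = DMSO wells and 100% = biotin wells as full block of FRET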
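System: GST-NR2E3 and biotin-RetCOR proteins; probe or stimulus: 7 nM biotin-RetCOR; doses: compound at 4.8 µM, single dose; schedule: Compound–protein incubation for 5 h at 4 °C; detection: time-resolved FRET; read-out: percent inhibition; controls: biotin wells as high control, 0.6% DMSO wells as low control; format: 1536-well plates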
JMJD2C inh: blocks human GASC-1 demethylase activity; GST-JMJD2C(1-420) H3K9me3 demethylation, DELFIA europium; inhibition, % at 2.35 µM; hit rate 0.069% among 330,000;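 active means more than half of a compound's replicate wells show inhibition beyond 50%, single wells judged on their own value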;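 further: signal counts dimethyl H3K9 product captured on neutravidin plate; 0% = median of DMSO wells and 100% = 0.3 times that DMSO median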
NR2E3 ag conf: NR2E3 agonism confirmed in two-hybrid assay; shares compounds with NR2E3 ag-1; CHO-S mammalian two-hybrid NR2E3-NCOR, luciferase luminescence; inhibition, % at 3.98 µM; hit rate 51% among 2,300;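 active means average inhibition above a cutoff equal to the mean inhibition of all tested compounds plus one SD, cut at about 70% in these data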;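 further: 0% = DMSO in NR2E3 cells and 100% = DMSO in cells lacking NR2E3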
GAL4-VP16 luc: GAL4-VP16 reporter inhibition in NR2E3 agonist counterscreen; shares compounds with NR2E3 ag-1; CHO-S GAL4-VP16 luciferase reporter, luminescence; inhibition, % at 3.98 µM; hit rate 29% among 2,300; AID 624379;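 active means mean inhibition above a cutoff equal to the average over all tested compounds plus one standard deviation, cut at about 70% in these data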;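 further: luciferase from a UAS reporter driven by GAL4-VP16 transactivation; 0% = DMSO with VP16-transfected cells and 100% = DMSO with cells lacking VP16; higher means less reporter light so more repression of VP16 activity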
Active calls of the source: *; i = inactive; ? = inconclusive; / = not tested or not shown. An excerpt weighted towards active compounds, which were near 1.3% of everything screened.

SMILES	NR2E3 ag-1	EP2 mod	PGE2 EP2 inh	Furin inhibitor	NR2E3 ag-2	JMJD2C inh	NR2E3 ag conf	GAL4-VP16 luc
S=C(Nc1ccccc1)Nc1ccc(OCc2ccc(Cl)cc2Cl)cc1	75*	3	3	-32	3	-1	65	61
Cc1nc2ccc(NS(=O)(=O)c3ccc(Br)cc3)cc2s1	85*	/	/	/	1	4	97*	76*
COc1cccc(-n2c(SCC(=O)NC3CCCC3)nnc2-c2ccoc2C)c1	/	8	12	/	/	/	/	/
COc1ccc(C(=O)NC(=S)Nc2ccc(S(=O)(=O)Nc3cc(OC)ncn3)cc2)cc1	-19	-87	25	/	1	-12	/	/
Cc1ccc(Cl)cc1N1CCN(C(=O)C2CCN(S(=O)(=O)c3cccnc3)CC2)CC1	52	-8	10	-16	0	4	53	40
O=C(CSc1nnc(-c2ccccn2)n1Cc1ccccc1)NC1CC1	/	-4	14	/	/	/	/	/
OC1(c2ccc(OC(F)F)cc2)CSC(=Nc2cccnc2)N1C1CC1 (stereo unspecified)	69	2	25	-3	1	4	70	60
Cc1cc(/C=C2/SC(=S)N(c3cccc(Cl)c3)C2=O)c(C)n1-c1cccnc1	63	/	15	-17	1	0	53	66
O=C(Nc1cccc(Cl)c1)Nc1cc(S(=O)(=O)N2CCCCC2)ccc1Cl	-13	-11	10	-24	1	7	/	/
CSc1ncc(C(=O)NC(c2ccccc2)c2cccnc2)cn1 (stereo unspecified)	/	-13	6	/	/	/	/	/
Cc1ccc(C(=O)Nc2nc(-c3ccccn3)cs2)s1	51	/	/	/	4	6	-8	-40
O=C(c1cc(COc2cccc3cnccc23)on1)N1CCC(c2ccccc2Cl)C1 (stereo unspecified)	95*	/	/	/	-1	3	78*	68
c1cncc(CNc2ncnc3sccc23)c1	3	-15	4	-14	0	-7	/	/
CCOCCCNC(=S)N1CCC(NC(=O)c2ccccc2C)CC1	/	-40	10	/	/	/	/	/
c1cc2c3c(cccc3c1)NC1(CCCCCC1)N2	-7	-27	7	-26	0	-23	/	/
Cc1nn(C)c(C(=O)NCc2ccc(Cl)cc2)c1Cl	61	8	4	-13	-4	-19	89*	75*
O=C(Nc1cccc(NC(=O)c2c(F)cccc2F)n1)c1c(F)cccc1F	60	/	/	/	-3	i	79*	1
COc1cccc2c1C(=O)c1c(O)c3c(c(O)c1C2=O)C[C@@](O)(C(=O)CO)C[C@@H]3O[C@H]1C[C@H](N)[C@@H](O)[C@H](C)O1	-28	/	18	/	-2	-21	/	/
COc1cc(CN2C[C@@H]3CCCN3C[C@@H]2Cc2ccccc2)cc2c1OCO2	/	45	3	/	/	/	/	/
Nc1nc(Nc2ccccc2)nc(NCc2ccccc2)c1[N+](=O)[O-]	11	38	5	-8	4	5	/	/
CN(C)c1ccc(-c2nc3cnccn3c2NC(C)(C)C)cc1	/	-89	9	/	/	/	/	/
Cc1c(-c2ccccc2)cn2c1-c1cccn1CC2	/	-121	27	/	/	/	/	/
O=C(CN1CCN(c2nc(-c3ccccc3)cs2)CC1)NNC(=O)c1ccc(Br)cc1	-9	7	6	-16	1	1	/	/
O=C(NCc1ccccc1)N1CCCC1c1nc(-c2ccncc2)n[nH]1 (stereo unspecified)	/	-4	4	/	/	/	/	/
O=C(c1ccc2c(c1)OCCO2)N1CCC(n2nnc(-c3ccc(F)cc3)n2)CC1	/	-102	/	/	/	/	/	/
SMILES	NR2E3 ag-1	EP2 mod	PGE2 EP2 inh	Furin inhibitor	NR2E3 ag-2	JMJD2C inh	NR2E3 ag conf	GAL4-VP16 luc
CCOc1ccc(N2C(=O)NC(=O)/C(=C/c3cccc(OC)c3O)C2=O)cc1	/	14	9	/	/	/	/	/
Cc1nc2ccc(NS(=O)(=O)c3cccc([N+](=O)[O-])c3)cc2s1	63	/	/	/	/	-1	85*	72*
CCc1cccc2sc(N3CCN(C(=O)c4ccc([N+](=O)[O-])o4)CC3)nc12	90*	/	/	/	-2	17	76*	13
CCN(CC)c1ccc(/C=c2\sc3nc4ccccc4n3c2=O)c(O)c1	58	-54	4	-27	/	-2	79*	60
Cc1nc2ccccc2n1Cc1ccc(Br)cc1	84*	/	/	/	4	2	94*	85*
Cc1nc2ccc(NS(=O)(=O)c3c(C)c(C)cc(C)c3C)cc2s1	10	1	15	-8	3	-2	/	/
Cc1ccc(S(=O)(=O)N2[C@@H](c3ccc(C(C)(C)C)cc3)C(C(=O)O)=CC[C@H]2c2ccc(Cl)c(Cl)c2)cc1	-11	/	/	/	/	/	/	/
S=c1[nH]nc(C2CCCCC2)n1/N=C/c1ccc(Br)cc1	-30	/	/	/	-1	-6	/	/
O=S(=O)(c1cccc(NC(=S)N2CCN(c3cccc(Cl)c3)CC2)c1)C(F)F	54	-6	3	-16	5	2	80*	69
CCCCCCC(=O)N1C/C=C\C(c2ccc(OC)cc2)N(Cc2ccc(F)cc2)C(=O)C1 (stereo unspecified)	60	34	8	9	-2	10	61	43
CCC(=O)N1CCc2cc(S(=O)(=O)CCC(=O)N3CCN(c4ccc(Cl)cc4)CC3)ccc21	60	/	/	/	0	14	70	44
CC(C)Cn1c(N)c(C(=O)CSc2ccccc2)c(=O)n(C)c1=O	-14	-78	11	-1	4	-10	/	/
COCCn1c(C)c(C)c2c(NCCc3ccccc3)ncnc21	52	/	/	/	/	-2	1	-94
CC1(Cc2ccc(OC(F)(F)F)cc2)C(=O)Nc2ccc(S(=O)(=O)NC3CCCCC3)cc21 (stereo unspecified)	85*	/	/	/	/	/	51	23
CC(c1ccccc1)c1nnc(N)s1 (stereo unspecified)	59	-10	9	-17	3	-7	10	9
COc1cc2c(oc(=O)c3cc(C)cc(OC)c32)c2c(C3OC(C)C(O)C(C)(O)C3O)ccc(O)c12 (stereo unspecified)	54	/	/	/	/	/	71*	56
CN(CC(=O)NCc1ccc(F)cc1)CC(=O)Nc1ccc(Cl)c(C(F)(F)F)c1	94*	/	/	/	1	6	53	49
O=C1OC[C@H](Cc2ccc3c(c2)OCO3)/C1=C\c1ccc2c(c1)OCO2	52	/	/	/	0	?	36	40
COc1ccc(Cl)cc1NC(=O)CN(C)C(=O)c1ccc(N2CCCCCC2)c([N+](=O)[O-])c1	70	/	/	/	6	0	42	39
